SIRT5 block – sirtuin-5 (human) deacylase inhibition. 330,000 tested, 1.1% active. Q9NXA8. inhibition, % at 15 µM. Purified SirT5, succinyl-peptide AMC, trypsin-coupled fluorescence. AID 652115; in the data active = inhibition above about 15%; inconclusive = no clear call, values can overlap the other calls
Target sequence (Q9NXA8 whole entry, looked up): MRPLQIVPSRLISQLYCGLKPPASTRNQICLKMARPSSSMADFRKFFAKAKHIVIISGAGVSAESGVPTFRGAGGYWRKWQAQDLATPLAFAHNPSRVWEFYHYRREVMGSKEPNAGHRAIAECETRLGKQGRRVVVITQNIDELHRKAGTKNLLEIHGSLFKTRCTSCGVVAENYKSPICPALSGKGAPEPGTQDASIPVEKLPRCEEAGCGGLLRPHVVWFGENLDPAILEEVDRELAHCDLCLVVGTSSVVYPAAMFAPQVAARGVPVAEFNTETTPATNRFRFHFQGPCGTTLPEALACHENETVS
CaV13 FRET inh – Disruptors of the CACNA1D IQ motif to Ca2+-dependent inactivation inhibitor domain association, primary screening, Förster resonance energy transfer in intact living … | inhibition, % at 12.3 µM | 340,000 tested, 0.098% active | HEK cells, CFP/YFP FRET ICDI-IQ, plate reader, 10 min; percent FRET-ratio fall versus neutral wells;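 active = mean replicate inhibition of at least 30% and at least 1% of replicates passing that level; inconclusive = only one of the two criteria is met; inactive = neither criterion is met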;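 note: 0% = median of the neutral control wells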
S100A4 inh HTS – S100A4-myosin IIA interaction inhibition | P26447 | S100A4/TAMRA-MyoIIA peptide fluorescence polarization | inhibition, % at 10.7 µM | 360,000 tested, 0.14% active | AID 652163;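 active = mean inhibition of at least 70% across replicates, with every replicate also reaching that level; inconclusive = mean inhibition reaches 70% but some replicates fall short; inactive = mean inhibition below 70%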
Target sequence (P26447 whole entry, looked up): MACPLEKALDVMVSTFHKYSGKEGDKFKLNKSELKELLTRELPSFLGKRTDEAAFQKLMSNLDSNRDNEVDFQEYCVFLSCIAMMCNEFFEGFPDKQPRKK
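Material: human S100A4 monomer with TAMRA-labelled myosin IIA peptide; buffer or medium: HEPES pH 7.2 with CaCl2, KCl, NaCl, DTT, Triton; compound dosing: one concentration per compound; schedule: 5 min incubation before reading; benchmarks: neutral control DMSO, positive control TFP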
AF4-AF9 inh – blocks AF4 peptide binding to human AF9. AlphaScreen, biotin-AF4 peptide binding to FLAG-AF9. P42568. inhibition, % at 10 µM. 350,000 tested, 0.47% active;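 active = every replicate reaching a set inhibition limit, whatever the replicate mean, cut at about 25% in these data; inconclusive = mean inhibition reaches that limit but some replicates miss it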;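 note: 0% = plate neutral control median and 100% = total signal loss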
DENV2 CPE rescue – DENV2-induced cell death inhibition; DENV2-infected cells, cytopathic effect rescue, plate reader; CPE inhibition, % at 9.99 µM; 350,000 tested, 1.7% active; in the data active = CPE inhibition above about 20%, passing the limit was not always enough; inconclusive = no clear call, values can overlap the other calls; tested in BHK-21 cells;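 note: 0% = median of neutral control wells and 100% = median of positive control wells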
An asterisk follows results filed as active; u = inconclusive; x = no result shown; + = active, no number. Sampled rows, rich in hits. Any-hit rate of the full collection: about 2.7%.

SMILES | SIRT5 block | CaV13 FRET inh | S100A4 inh HTS | AF4-AF9 inh | DENV2 CPE rescue
O=C(c1ccco1)N1CCN(C(=O)c2ccc(-c3cccc(C(F)(F)F)c3)o2)CC1 | 1 | -3 | -2 | 2 | 101*
COc1cc(C(=O)OCC(C)=O)cc(NC(=O)c2ccco2)c1OC | x | 179* | 5 | -2 | -2
CC(C)NC(=O)N[C@H]1CC[C@@H](CCN)O[C@H]1CO | 0 | x | 3 | 0 | -4
C[C@@H]1CN([C@H](C)CO)C(=O)c2cccc(N(C)C)c2O[C@@H]1CN(C)C(=O)Nc1ccccc1 | -2 | x | -5 | -3 | 4
Cc1noc(C)c1NC(=O)Nc1cccc2c1O[C@@H](CN(C)Cc1ccc(C(=O)O)cc1)[C@H](C)CN([C@@H](C)CO)C2=O | -3 | x | -39 | -2 | 8
COc1ccc2c3c(n(C)c2c1)[C@@H](CO)N(C)CC31CCN(CC2CC2)CC1 | x | x | x | -3 | 48*
C[C@H](CO)N1C[C@H](C)[C@@H](CN(C)S(=O)(=O)c2ccccc2F)Oc2ncc(C#Cc3ccncc3)cc2C1=O | 3 | x | -22 | -3 | -16
C[C@H]1CN([C@@H](C)CO)S(=O)(=O)c2ccc(-c3cccc(C(=O)N(C)C)c3)cc2O[C@H]1CN(C)Cc1ccc2c(c1)OCO2 | -2 | x | 6 | 7 | -2
CN(C)C(=O)c1ccc(-c2ccc([C@H]3[C@@H](C#N)N(S(C)(=O)=O)[C@@H]3CO)cc2)cc1 | 5 | x | -6 | -1 | 2
O=C(Nc1ccccc1F)N1CC(=O)N2[C@H](CO)[C@@H](c3ccc(-c4ccccc4)cc3)[C@H]2C1 | 1 | x | 124* | -1 | 43*
C#CCOCCOCCOCCNc1nc(N2CCOCC2)nc(N2CCN(C(=O)[C@H](CCCN=C(N)N)n3cc(C(N)[C@@H](C)CC)nn3)CC2)n1 (some centres not stated) | x | -11 | 0 | x | 119*
O=C(c1cc(-c2cccs2)on1)N1CCCc2ccccc21 | -1 | -7 | -16 | -3 | 85*
N#C[C@H]1[C@@H](c2ccccc2C2=CCCC2)[C@@H](CO)N1C(=O)C1CCC1 | -4 | x | -1 | -1 | 37*
C[C@H](CO)N1C[C@H](C)[C@@H](CN(C)C(=O)Cc2ccccc2)Oc2cc(C#Cc3ccccc3F)ccc2S1(=O)=O | 13 | x | 6 | -7 | 6
CN1C(=O)c2cc(NS(C)(=O)=O)ccc2OC[C@@H]2O[C@@H](CC(=O)NCc3ccc(-c4ccccc4)cc3)CC[C@@H]21 | 15* | x | 2 | -14 | -1
O=C(O)c1ccc(N/N=C/c2ccc(-c3ccccc3Cl)o2)cc1 | 3 | + | 4 | 5 | -4
C[C@@H]1CCCCO[C@@H](CN(C)S(C)(=O)=O)[C@@H](C)CN([C@@H](C)CO)C(=O)c2cc(NC(=O)CCCN(C)C)ccc2O1 | -1 | x | -18 | -3 | u
O=C(C[C@@H]1C=C[C@H](NS(=O)(=O)c2cccc(F)c2)[C@@H](CO)O1)NCc1ccc2c(c1)OCO2 | -1 | x | 9 | 0 | -2
C[C@H](CO)N1C[C@H](C)[C@H](CN(C)S(=O)(=O)c2ccc(F)cc2)Oc2cc(C#Cc3ccc(F)cc3)ccc2S1(=O)=O | 27* | x | 3 | -3 | -1
C[C@@H]1CN([C@@H](C)CO)C(=O)c2cc(NC(=O)Cn3cnnn3)ccc2O[C@H]1CN(C)C(=O)Nc1ccc2c(c1)OCO2 | -2 | x | -3 | -9 | -1
O=C(O)c1cccc(-n2cccc2/C=C2/NC(=O)N(c3ccc(Cl)cc3)C2=O)c1 | 44* | -4 | -3 | -23 | -2
CCSc1ccc(-c2cc(NC=O)c3ncc(-c4cccc(C(=O)NCCN(C)C)c4)n3c2)cc1 | 3 | -3 | -6 | 43* | -11
C[C@@H]1CN([C@H](C)CO)C(=O)c2cccc(NS(=O)(=O)c3ccc(Cl)cc3)c2O[C@@H]1CN(C)Cc1ccncc1 | 7 | x | -5 | 4 | u
COc1ccc2c3c([nH]c2c1)[C@H](CO)N(C(=O)C1CCCC1)CC31CN(C(=O)NC(C)C)C1 | -1 | x | -4 | -2 | -10
O=C(C[C@@H]1C[C@H]2c3cc(NC(=O)Nc4ccc(C(F)(F)F)cc4)ccc3O[C@H]2[C@H](CO)O1)NCc1ccc2c(c1)OCO2 | 27* | x | -5 | 5 | 3
SMILES | SIRT5 block | CaV13 FRET inh | S100A4 inh HTS | AF4-AF9 inh | DENV2 CPE rescue
COc1ccc(S(=O)(=O)N(C)C[C@@H]2OCCCC[C@@H](C)Oc3ccc(NS(=O)(=O)c4ccc(F)cc4)cc3C(=O)N([C@H](C)CO)C[C@@H]2C)cc1 | 13 | x | -4 | -2 | 6
Cc1noc(C)c1NC(=O)N(C)C[C@@H]1Oc2ccc(NC(=O)Cn3cnnn3)cc2C(=O)N([C@@H](C)CO)C[C@@H]1C | 2 | x | -26 | -2 | 4
O=C(CC1CC1)N1CC2(C1)[C@@H](c1ccccc1)[C@@H](CO)N2C(=O)c1cnccn1 | -1 | x | 0 | -11 | 32*
CCC(=O)Nc1ccc2c(c1)C(=O)N(C)C[C@@H](OC)[C@H](C)CN(C(C)=O)[C@@H](C)CO2 | 0 | x | -6 | 0 | 29*
N#Cc1c(Nc2ccccc2)[n+]([O-])c2ccc(Cl)cc2[n+]1[O-] | 2 | -5 | -2 | 6 | 21*
Cc1nc(S(=O)(=O)N(C)Cc2ccccc2)c(C#N)c(C)c1Cl | 17* | -4 | -2 | x | x
C[C@H]1CN([C@@H](C)CO)C(=O)c2cccc(NS(C)(=O)=O)c2O[C@H]1CN(C)Cc1ccc(C(F)(F)F)cc1 | 0 | x | -19 | 1 | 1
CC(C)NC(=O)N(C)C[C@@H]1Oc2c(NC(=O)CCCCCC(=O)Nc3ccccc3N)cccc2C(=O)N([C@@H](C)CO)C[C@H]1C | -6 | x | -3 | -2 | 25*
COc1ccc(S(=O)(=O)N(C)C[C@@H]2OCCCC[C@@H](C)Oc3ccc(NS(=O)(=O)c4cn(C)cn4)cc3C(=O)N([C@@H](C)CO)C[C@H]2C)cc1 | 5 | x | -6 | 2 | -2
CCSc1nnc(NC(=O)CSc2sc3c(O)cc(=O)[nH]c3c2C#N)s1 | 32* | -4 | -1 | -1 | 0
COc1ccc(NC(=O)N[C@@H]2CC[C@@H](CCn3cc(C4(O)CCCC4)nn3)O[C@@H]2CO)cc1 | -7 | x | -4 | -2 | 5
Cc1noc(C)c1NC(=O)N[C@H]1CC[C@H](CCNC(=O)C2CC2)O[C@H]1CO | 18* | x | -28 | -2 | 6
C/C=C/c1ccc([C@@H]2[C@@H](CO)N(C(=O)NCCC)[C@H]2CN(C)C(=O)CC)cc1 | x | x | x | x | 78*
CCC(=O)N1CCCCN2[C@H](C1)[C@@H](c1ccc(C#Cc3cccnc3)cc1)[C@@H]2CO | 15 | x | 46 | -5 | 24*
O=C(Cn1nc(CNc2ccc(Br)cc2)[n+]2c1CCCCC2)c1ccc([N+](=O)[O-])cc1 | -4 | -21 | 5 | 28* | -9
Cc1cc(N2CCN(C)CC2)nc2ccc(NC(=S)NCc3cccs3)cc12 | -4 | -2 | 5 | x | -16
C[C@@H]1CN([C@H](C)CO)S(=O)(=O)c2ccc(-c3ccc(C#N)cc3)cc2O[C@H]1CN(C)C(=O)C1CC1 | -5 | x | 21 | -12 | 11
CCOC(=O)c1oc2ccc(S(=O)(=O)n3nc(-c4ccc(C)cc4)cc3N)cc2c1C | x | -7 | 1 | 2 | 90*
CCCc1nc2ccc(C(=O)OC)cn2c1Cc1ccccc1OC | -4 | -10 | 4 | 1 | 0
CCN=C1NC(CCc2ccccc2)C(C(=O)OC)=C(C)N1Cc1ccccc1C(F)(F)F (configuration not stated) | x | -4 | -1 | -1 | u
